Assay results pooled from the literature.
Target: Eukaryotic elongation factor 2 kinase (EEF2K, Homo sapiens, UniProt O00418)

SMILES | test | system | setting | endpoint | value
Cn1c2c(c3ccc(Cl)c(Cl)c31)C(C#N)C1(CCNCC1)NC2=O (racemic) | thermal stability, DSF |  | 10 µM | ΔTm | 0 °C
CCN(CC)CCNC(=O)c1c(C)[nH]c(/C=C2\C(=O)Nc3ccc(F)cc32)c1C | enzyme activity, inhibitor |  | 10 µM | inhibition | -4%
COc1cc(/C=C/C(=O)CC(=O)/C=C/c2ccc(O)c(OC)c2)ccc1O | enzyme activity, inhibitor |  | 1 µM | activity vs control | 98%
CC(C)(C)c1nc(-c2cccc(NS(=O)(=O)c3c(F)cccc3F)c2F)c(-c2ccnc(N)n2)s1 | enzyme activity, inhibitor, radiometric |  | 1 µM | remaining activity | 93%
Cn1c2c(c3ccc(Cl)c(Cl)c31)C(C#N)C1(CCOCC1)NC2=O (stereo not drawn) | thermal stability, DSF |  | 10 µM | ΔTm | -0.2 °C
CCN1CCN(Cc2ccc(NC(=O)c3ccc(C)c(Oc4ccnc5[nH]ccc45)c3)cc2C(F)(F)F)CC1 | target engagement in cells, inhibitor, chemoproteomics | A-375 | 5 µM | inhibition | -27.8%
CC/C(=N\NC(=O)NCc1cccc(O)c1)c1ccc(O)c(C)c1O | enzyme activity, inhibitor |  | 0.1 µM | inhibition | 1.1%
CCN1CCN(Cc2ccc(NC(=O)c3ccc(C)c(/C=C/c4cnc5[nH]ccc5c4OC)c3)cc2C(F)(F)F)CC1 | target engagement in cells, inhibitor, chemoproteomics | A-375 | 0.5 µM | inhibition | -21.7%
Cn1c2c(c3ccccc31)C(C#N)C(C)(C)NC2=O (stereo not drawn) | thermal stability, DSF |  | 10 µM | ΔTm | 0 °C
COc1cc(Nc2cnc(C#N)c(O[C@H](C)CN(C)C)n2)ncc1-c1cnn(C)c1 | enzyme activity, inhibitor, radiometric |  | 1 µM | remaining activity | 94%
COc1cc2ncnc(Nc3ccc(Oc4ccccc4)cc3C)c2cc1OC | enzyme activity, inhibitor |  | 1 µM | inhibition | 2%
Cc1ccc(Nc2nccc(N(C)c3ccc4c(C)n(C)nc4c3)n2)cc1S(N)(=O)=O | enzyme activity, inhibitor |  | 10 µM | inhibition | -10%
CC(C)(C)C(=O)c1sc(NC2CCCCC2)nc1N | enzyme activity, inhibitor |  | 10 µM | remaining activity | 111%
CN1CC(Oc2cnc(C#N)cc2-c2ccn3nc(NC(=O)C4CC4)cc3c2)C1 | enzyme activity, inhibitor |  | 1 µM | inhibition | 9%
FC(F)(F)Oc1cccc(-c2cnc3ccc(-c4ccncc4)nn23)c1 | enzyme activity, inhibitor, radiometric |  | 1 µM | activity vs control | 99%
Nc1nc(Nc2ccccc2)sc1C(=O)c1c(F)cccc1F | enzyme activity, inhibitor |  | 10 µM | remaining activity | 95%
COc1cc2nccc(Oc3ccc(NC(=O)c4c5n(n(-c6ccc(F)cc6)c4=O)CCCC5)cc3)c2cc1OC | enzyme activity, inhibitor |  | 0.1 µM | inhibition | 8%
Cn1c2c(c3ccc(Cl)c(Cl)c31)C(C#N)C1(CCCC1)NC2=O (stereo not drawn) | thermal stability, DSF |  | 10 µM | ΔTm | 0 °C
CCN(CC)c1ccc(C2=NNC(=O)CC2C)cc1[N+](=O)[O-] (stereo not drawn) | enzyme activity, inhibitor |  | 10 µM | remaining activity | 95%
CCCOc1ccc(OC)c(F)c1C(=O)c1ccc(C(=O)N[C@@H]2CNC[C@H]2NC(=O)c2ccc3[nH]ncc3c2)cc1 | enzyme activity, inhibitor |  | 10 µM | remaining activity | 128%
CNC(=O)c1cc(Oc2ccc(NC(=O)Nc3ccc(Cl)c(C(F)(F)F)c3)cc2)ccn1 | enzyme activity, inhibitor |  | 10 µM | inhibition | -8%
Cn1c2c(c3ccc(Cl)c(Cl)c31)C(C#N)C(C)(C)NC2=O (stereo not drawn) | thermal stability, DSF |  | 10 µM | ΔTm | -0.5 °C
Cn1c(=O)n(-c2ccc(C(C)(C)C#N)cc2)c2c3cc(-c4cnc5ccccc5c4)ccc3ncc21 | enzyme activity, inhibitor |  | 10 µM | remaining activity | 110%
CC(C)c1ccc(NC(=O)c2cccs2)c(-c2nc3ccccc3[nH]c2=O)c1 | enzyme activity, inhibitor |  | 1 µM | activity vs control | 113%
